In ChEMBL document CHEMBL5038594, “Structural Fine-Tuning of Desmuramylpeptide NOD2 Agonists Defines Their In Vivo Adjuvant Activity” (J Med Chem, 2021):
Calls of active or inactive are those of the source. The rule behind the calls is not given here.

Columns and labels:
[1] = Cytotoxicity against HEK-Blue hNOD2 cells assessed as reduction in metabolic activity at 20 uM incubated for 18 hrs by MTS assay; format: toxicity, cell-based; settings: human, hek-blue hnod2, 18 h
Method in brief: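 HEK-Blue NOD2 cells, 40 000 per well, exposed to 20 μM compound or 0.1% DMSO for 18 h at 37 °C, 5% CO2. Metabolic activity measured by MTS (CellTiter 96 AQueous One) reagent. Duplicates, two independent biological replicates.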

[2] = target: T1, Nucleotide-binding oligomerization domain-containing protein 1 (Homo sapiens) (UniProt Q9Y239); experiment: Agonist activity at NOD1 in HEK-Blue hNOD2 cells assessed as increase in NFkappaB transactivation-mediated SEAP activity measured after 18 hrs by spectrophotometric method; format: cell-based; settings: HEK-Blue hNOD1, in the assay text read “HEK-Blue hNOD1 cells” for “HEK-Blue hNOD2 cells”
T1 sequence (whole entry): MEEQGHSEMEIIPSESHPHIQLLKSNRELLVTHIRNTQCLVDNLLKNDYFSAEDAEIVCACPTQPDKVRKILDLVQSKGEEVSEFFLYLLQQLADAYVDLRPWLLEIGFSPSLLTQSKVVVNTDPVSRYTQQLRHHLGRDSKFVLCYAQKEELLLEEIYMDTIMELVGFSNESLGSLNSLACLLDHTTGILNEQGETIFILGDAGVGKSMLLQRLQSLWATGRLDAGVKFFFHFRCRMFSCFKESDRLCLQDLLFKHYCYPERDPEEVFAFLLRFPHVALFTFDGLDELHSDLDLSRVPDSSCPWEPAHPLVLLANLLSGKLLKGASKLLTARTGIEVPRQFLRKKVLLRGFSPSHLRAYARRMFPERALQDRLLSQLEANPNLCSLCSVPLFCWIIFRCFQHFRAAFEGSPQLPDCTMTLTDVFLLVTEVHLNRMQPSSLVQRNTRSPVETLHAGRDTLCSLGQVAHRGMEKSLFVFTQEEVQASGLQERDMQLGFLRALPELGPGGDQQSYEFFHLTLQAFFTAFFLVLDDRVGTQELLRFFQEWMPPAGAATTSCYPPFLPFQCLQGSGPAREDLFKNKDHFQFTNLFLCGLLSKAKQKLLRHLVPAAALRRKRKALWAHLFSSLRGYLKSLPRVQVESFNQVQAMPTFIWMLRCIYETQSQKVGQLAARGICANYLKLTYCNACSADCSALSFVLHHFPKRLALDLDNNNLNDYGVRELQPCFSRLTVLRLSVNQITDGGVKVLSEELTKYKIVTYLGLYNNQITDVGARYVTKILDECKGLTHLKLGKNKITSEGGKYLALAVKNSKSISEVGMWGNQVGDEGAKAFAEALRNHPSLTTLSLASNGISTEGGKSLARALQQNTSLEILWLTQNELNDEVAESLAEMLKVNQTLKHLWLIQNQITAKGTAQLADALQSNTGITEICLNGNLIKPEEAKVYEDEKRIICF
Method in brief: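 Counter-screen in HEK-Blue NOD1 cells (HEK293 stably expressing human NOD1 plus an NF-κB-inducible SEAP reporter), seeded at 2.5 × 10^5 cells/mL in HEK-Blue detection medium. Compounds at 2 μM versus 0.1% DMSO vehicle, 18 h at 37 °C, 5% CO2. SEAP read as absorbance at 630 nm. Duplicates, at least two independent experiments.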

SMILES	Activity [1]	Activity [2]
CCOC(=O)CC[C@@H](NC(=O)[C@@H](NC(=O)CNC(=O)/C=C/c1ccc(C(C)C)cc1)C(C)C)C(=O)OCC	Non-Toxic	inactive
COc1cc(/C=C/C(=O)NCC(=O)N[C@H](C(=O)N[C@H](CCC(=O)N(C)OC)C(=O)OC(C)(C)C)C(C)C)ccc1O	Non-Toxic	inactive
CCCCCCCCCCCCCCCCCC(=O)Oc1ccc(/C=C/C(=O)NCC(=O)N[C@H](C(=O)N[C@H](CCC(=O)OC2CCCC2)C(=O)OC2CCCC2)C(C)C)cc1OC	Non-Toxic	inactive
CCOC(=O)CC[C@@H](NC(=O)[C@@H](NC(=O)CNC(=O)CCc1ccc(O)c(OC)c1)C(C)C)C(=O)OCC	Non-Toxic	inactive
CCOC(=O)CC[C@@H](NC(=O)[C@@H](NC(=O)CNC(=O)[C@@H]1C[C@H]1c1ccc(F)c(F)c1)C(C)C)C(=O)OCC	Non-Toxic	inactive
CCOC(=O)CC[C@@H](NC(=O)[C@@H](NC(=O)CNC(=O)/C=C/c1ccc(N)cc1)C(C)C)C(=O)OCC	Non-Toxic	inactive
CCCCCCCCCCCCCCCCCC(=O)NCCCC[C@H](NC(=O)CC[C@@H](NC(=O)[C@@H](NC(=O)CNC(=O)/C=C/c1ccc(O)c(OC)c1)C(C)C)C(=O)OCC)C(=O)OC	Non-Toxic	inactive
CCOC(=O)[C@@H](CCC(=O)N[C@@H](CCCCN)C(=O)OC)NC(=O)[C@@H](NC(=O)CNC(=O)/C=C/c1ccc(O)c(OC)c1)C(C)C	Non-Toxic	inactive
CCCCNC(=O)CC[C@@H](NC(=O)[C@@H](NC(=O)CNC(=O)/C=C/c1ccc(O)c(OC)c1)C(C)C)C(=O)NCCCC	Non-Toxic	inactive
CCCCCCCCCCCCCCCCCC(=O)Oc1ccc(/C=C/C(=O)NCC(=O)N[C@@H](COCc2ccccc2)C(=O)N[C@H](CCC(=O)OCC)C(=O)OCC)cc1OC	Non-Toxic	inactive
COc1cc(/C=C/C(=O)NCC(=O)N[C@H](C(=O)N[C@H](CCC(=O)OC2CCCC2)C(=O)OC2CCCC2)C(C)C)ccc1OC(C)=O	Non-Toxic	inactive
CCCCNC(=O)CC[C@@H](NC(=O)[C@@H](NC(=O)CNC(=O)/C=C/c1ccc(O)c(OC)c1)C(C)C)C(=O)OC(C)(C)C	Non-Toxic	inactive
CONC(=O)CC[C@@H](NC(=O)[C@@H](NC(=O)CNC(=O)/C=C/c1ccc(O)c(OC)c1)C(C)C)C(=O)OC(C)(C)C	Non-Toxic	inactive
CCOC(=O)CC[C@@H](NC(=O)[C@@H](NC(=O)CNC(=O)C1CC1c1ccc(F)c(F)c1)C(C)C)C(=O)OCC (some centres undefined)	Non-Toxic	inactive
CCOC(=O)CC[C@@H](NC(=O)[C@@H](NC(=O)CNC(=O)C1CC1c1ccc(OC)c(OC)c1)C(C)C)C(=O)OCC (some centres undefined)	Non-Toxic	inactive
COc1cc(/C=C/C(=O)NCC(=O)N[C@H](C(=O)N[C@H](CCC(=O)OC(C)(C)C)C(=O)N2CCCC2)C(C)C)ccc1O	Non-Toxic	inactive

SMILES	Activity [1]	Activity [2]
CCOC(=O)CC[C@@H](NC(=O)[C@@H](NC(=O)CNC(=O)/C=C/c1ccc(O)c(O)c1)C(C)C)C(=O)OCC	Non-Toxic	inactive
CCOC(=O)CC[C@@H](NC(=O)[C@H](CO)NC(=O)CNC(=O)/C=C/c1ccc(O)c(OC)c1)C(=O)OCC	Non-Toxic	inactive
CCOC(=O)CC[C@@H](NC(=O)[C@@H](NC(=O)CNC(=O)/C=C/c1ccc(O)c(OC)c1)[C@@H](C)O)C(=O)OCC	Non-Toxic	inactive
CCOC(=O)CC[C@@H](NC(=O)[C@@H](NC(=O)CNC(=O)[C@H]1C[C@@H]1c1ccc(F)c(F)c1)C(C)C)C(=O)OCC	Non-Toxic	inactive
CCCCCCCCCCCCCCCCCCOC(=O)CC[C@@H](NC(=O)[C@@H](NC(=O)CNC(=O)/C=C/c1ccc(O)c(OC)c1)C(C)C)C(=O)OCCCCCCCCCCCCCCCCCC	Non-Toxic	inactive
COc1cc(/C=C/C(=O)NCC(=O)N[C@H](C(=O)N[C@H](CCC(=O)N2CCCC2)C(=O)OC(C)(C)C)C(C)C)ccc1O	Non-Toxic	inactive
COc1cc(/C=C/C(=O)NCC(=O)N[C@H](C(=O)N[C@H](CCC(=O)OC(C)(C)C)C(=O)OC(C)(C)C)C(C)C)ccc1O	Non-Toxic	inactive
CCOC(=O)CC[C@@H](NC(=O)[C@@H](NC(=O)CNC(=O)/C=C/c1ccc(OC)c(OC)c1)C(C)C)C(=O)OCC	Non-Toxic	inactive
CCCCCCCCCCCC(=O)Oc1ccc(/C=C/C(=O)NCC(=O)N[C@H](C(=O)N[C@H](CCC(=O)OC2CCCC2)C(=O)OC2CCCC2)C(C)C)cc1OC	Non-Toxic	inactive
CCNC(=O)CC[C@@H](NC(=O)[C@@H](NC(=O)CNC(=O)/C=C/c1ccc(O)c(OC)c1)C(C)C)C(=O)NCC	Non-Toxic	inactive
CCCCCCCCCCCCCCCCCC(=O)Oc1ccc(/C=C/C(=O)NCC(=O)N[C@@H](CO)C(=O)N[C@H](CCC(=O)OCC)C(=O)OCC)cc1OC	Non-Toxic	inactive
CCOC(=O)CC[C@@H](NC(=O)[C@@H](NC(=O)CNC(=O)CCCc1ccc(O)c(OC)c1)C(C)C)C(=O)OCC	Non-Toxic	inactive
CCOC(=O)CC[C@@H](NC(=O)[C@@H](NC(=O)CNC(=O)C1CC1c1ccc(O)c(OC)c1)C(C)C)C(=O)OCC (some centres undefined)	Non-Toxic	inactive
COc1cc(/C=C/C(=O)NCC(=O)N[C@H](C(=O)N[C@H](CCC(=O)OC(C)(C)C)C(=O)N(C)OC)C(C)C)ccc1O	Non-Toxic	inactive
CCOC(=O)CC[C@@H](NC(=O)[C@@H](NC(=O)CNC(=O)/C=C/c1ccc([N+](=O)[O-])cc1)C(C)C)C(=O)OCC	Non-Toxic	inactive
CCOC(=O)CC[C@@H](NC(=O)[C@H](COCc1ccccc1)NC(=O)CNC(=O)/C=C/c1ccc(O)c(OC)c1)C(=O)OCC	Non-Toxic	inactive
